Measurements from ChEMBL document CHEMBL4145529, “Design, synthesis and biological evaluation of hybrid nitroxide-based non-steroidal anti-inflammatory drugs” (Eur J Med Chem, 2018).
Values belong to the compound of their own block, whether it stands above or below them.

What was measured:
[1] = biological target: T1, Prostaglandin G/H synthase 2 (Homo sapiens) (UniProt P35354); assay: Inhibition of COX2-induced PGE2 production in human A549 cells assessed as PGE2 level at 30 uM by ELISA (reference value: 57 +/- 4 pg/ml); format: cell-based
T1 sequence (whole entry): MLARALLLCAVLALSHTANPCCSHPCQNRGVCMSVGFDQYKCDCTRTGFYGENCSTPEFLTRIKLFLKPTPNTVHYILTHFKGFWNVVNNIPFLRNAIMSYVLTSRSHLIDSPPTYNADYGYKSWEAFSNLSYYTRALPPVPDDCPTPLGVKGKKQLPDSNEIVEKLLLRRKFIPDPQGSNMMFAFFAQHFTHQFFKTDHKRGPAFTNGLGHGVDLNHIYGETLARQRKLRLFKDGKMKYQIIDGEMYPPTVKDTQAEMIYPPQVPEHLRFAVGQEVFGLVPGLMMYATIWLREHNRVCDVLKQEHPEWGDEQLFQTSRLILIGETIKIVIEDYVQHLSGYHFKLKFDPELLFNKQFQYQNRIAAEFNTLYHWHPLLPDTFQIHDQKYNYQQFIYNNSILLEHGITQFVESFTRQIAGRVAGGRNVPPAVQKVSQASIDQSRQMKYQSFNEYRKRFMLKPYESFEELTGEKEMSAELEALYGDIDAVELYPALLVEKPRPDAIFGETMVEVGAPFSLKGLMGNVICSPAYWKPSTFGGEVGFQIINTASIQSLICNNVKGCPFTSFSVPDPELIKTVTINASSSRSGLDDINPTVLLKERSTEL
Procedure, shortened: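 A549 NSCLC cells treated with compounds at 30 μM; prostaglandin E2 released via COX quantified by ELISA, reported as pg/mL; mean ± S.D. of 3 determinations each repeated in duplicate; Student's t-test for significance.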

[2] = biological target: T1, Prostaglandin G/H synthase 2 (Homo sapiens); assay: Inhibition of COX2-induced PGE2 production in human A549 cells assessed as PGE2 level at 4 uM by ELISA (reference value: 126 +/- 17 pg/ml); format: cell-based
Procedure, shortened: (§1)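 COX-derived PGE2 released by A549 cells, measured by ELISA in pg/mL. Test concentrations 4 or 90 μM; combination wells got aspirin + Tempol at 90 μM each. Mean ± S.D. of 3 determinations, each in duplicate; Student's t-test.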

661W [3] = assay: Antioxidant activity in mouse 661W cells assessed as inhibition of antimycin-induced mitochondrial ROS production at 10 uM by fluorescence assay relative to control; format: functional
661W [4] = assay: Antioxidant activity in mouse 661W cells assessed as inhibition of antimycin-induced mitochondrial ROS production at 50 uM by fluorescence assay relative to control; format: functional
661W [5] = assay: Antioxidant activity in mouse 661W cells assessed as inhibition of antimycin-induced mitochondrial ROS production at 100 uM by fluorescence assay relative to control; format: functional
NCI-H1299 [6] = assay: Growth inhibition of human NCI-H1299 cells assessed as cell growth at 90 uM by MTT assay relative to control; format: functional; settings: read-out: Activity
Procedure, shortened: (§2)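 NCI-H1299 cell growth by MTT assay, tested at 18–900 μM; combination wells got aspirin + Tempol at equal concentration. Given as % growth. Mean ± S.D. of 3 experiments, each run in duplicate; Student's t-test.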

NCI-H1299 [7] = assay: Growth inhibition of human NCI-H1299 cells assessed as cell growth at 900 uM by MTT assay relative to control; format: functional; settings: read-out: Activity; procedure, shortened: as §2
NCI-H1299 [8] = assay: Growth inhibition of human NCI-H1299 cells assessed as cell growth at 900 uM in presence of tempol by MTT assay relative to control; format: functional; settings: read-out: Activity
Procedure, shortened: (§3)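 NCI-H1299 human NSCLC cells; proliferation measured by MTT assay with compounds at 90 or 900 μM, tested alone or as aspirin plus Tempol combination; growth expressed as % of control; mean ± S.D. of 3 experiments each in duplicate; significance by Student's t-test.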

NCI-H1299 [9] = assay: Growth inhibition of human NCI-H1299 cells assessed as cell growth at 90 uM in presence of tempol by MTT assay relative to control; format: functional; settings: read-out: Activity; procedure, shortened: as §3
[10] = biological target: T1, Prostaglandin G/H synthase 2 (Homo sapiens); assay: Inhibition of COX2-induced PGE2 production in human A549 cells assessed as PGE2 level at 90 uM by ELISA; format: cell-based; procedure, shortened: as §1
NCI-H1299 [11] = assay: Growth inhibition of human NCI-H1299 cells assessed as cell growth at 900 uM in presence of aspirin by MTT assay relative to control; format: functional; settings: read-out: Activity; procedure, shortened: as §2
[12] = biological target: T1, Prostaglandin G/H synthase 2 (Homo sapiens); assay: Inhibition of COX2-induced PGE2 production in human A549 cells assessed as PGE2 level at 90 uM in presence of aspirin by ELISA (reference value: 126 +/- 17 pg/ml); format: cell-based; procedure, shortened: as §1
NCI-H1299 [13] = assay: Growth inhibition of human NCI-H1299 cells assessed as cell growth at 90 uM in presence of aspirin by MTT assay relative to control; format: functional; settings: read-out: Activity; procedure, shortened: as §2
A549 [14] = assay: Anti-oxidant activity in human A549 cells assessed as inhibition of H2O2-induced ROS production by measuring ROS level at 100 uM by DCFH-DA staining based fluorescence assay (reference value: 194 +/- 13%); format: functional; design: scale not given: the % may be the effect or the level left
A549 [15] = assay: Effect on basal ROS level in human A549 cells at 100 uM by DCFH-DA staining based fluorescence assay (reference value: 100 +/- 5%); format: cell-based; settings: a549, 100 µM

Activity [1]: 52 pg/mL
SMILES: CC(=O)Oc1cc2c(cc1C(=O)O)C(C)(C)N([O])C2(C)C

Activity [2]: 99 pg/mL
Activity [1]: 54 pg/mL
SMILES: CC(=O)Oc1ccccc1C(=O)NC1CC(C)(C)N([O])C(C)(C)C1

Activity [1]: 45 pg/mL
SMILES: CC(=O)Oc1ccccc1C(=O)Nc1ccc2c(c1)C(C)(C)N([O])C2(C)C

SMILES: CC(=O)Oc1ccccc1C(=O)OC1CC(C)(C)N([O])C(C)(C)C1
Activity [2]: 87 pg/mL
Activity [1]: 31 pg/mL

Activity [1]: 34 pg/mL
SMILES: CC1(C)CC(C(=O)Oc2ccccc2C(=O)O)C(C)(C)N1[O] (configuration not stated)

Activity [1]: 23 pg/mL
SMILES: CC1(C)CC(C(=O)Oc2ccccc2C(=O)OCc2ccccc2)CC(C)(C)N1[O]

Activity [1]: 50 pg/mL
SMILES: CC1(C)c2cc(O)c(C(=O)O)cc2C(C)(C)N1[O]

SMILES: COc1ccc2c(c1)c(CC(=O)Nc1ccc3c(c1)C(C)(C)N([O])C3(C)C)c(C)n2C(=O)c1ccc(Cl)cc1
inhibition (661W [3]): 97.6%
inhibition (661W [4]): 82.3%
Activity [1]: 58 pg/mL
inhibition (661W [5]): 88.4%

SMILES: CC(=O)Oc1ccccc1C(=O)O [ASPIRIN]
growth at 90 µM (NCI-H1299 [6]): 103%
growth at 900 µM (NCI-H1299 [7]): 49%
growth at 900 µM (NCI-H1299 [8]): 53%
growth at 90 µM (NCI-H1299 [9]): 102%
Activity [10]: 79 pg/mL

SMILES: CC1=C[C@H](O)CC(C)(C)[C@H]1/C=C/C(C)=C/C=C/C(C)=C/C=C/C=C(C)/C=C/C=C(C)/C=C/C1=C(C)C[C@@H](O)CC1(C)C [LUTEIN]
inhibition at 10 µM (661W [3]): 89.7%

SMILES: CC1(C)CC(O)CC(C)(C)N1[O] [TEMPOL]
growth at 900 µM (NCI-H1299 [11]): 53%
Activity [12]: 75 pg/mL
growth at 90 µM (NCI-H1299 [13]): 102%
growth at 90 µM (NCI-H1299 [6]): 100%
growth at 900 µM (NCI-H1299 [7]): 98%
Activity (A549 [14]): 155%
Activity (A549 [15]): 103%
Activity [10]: 105 pg/mL
